Measured values published in publication PMC9673813 (International Journal of Nanomedicine, 2022).
Converted amounts (≈) assume the structure as drawn. Where two headings read alike, the source gives them in different places.

Key:
[1] = In vitro release investigation; assay type: physicochemical
Method in brief: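 Test formulation (1 mL, 200 ug/mL) was placed in a dialysis bag (8000–14,000 Da) in 200 mL PBS with 0.2% Tween-80, at 37 °C and 120 r/min. 3 mL of medium was withdrawn and replaced at 0.25–168 h. Samples were centrifuged at 8000 r/min for 10 min, and supernatant was analysed by HPLC for cumulative release. Data were fitted to zero-order, first-order and Higuchi models, with r² calculated; n=3.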

[2] = In vivo cumulative toxicity; parameters: species or system BALB/c mice
[3] = test system: normal hepatocyte cell line L02; experiment: In vitro cytotoxicity assay; assay type: cell-based
Method in brief: (§1)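 Cells grown in high-glucose DMEM with 10% FBS and 1% penicillin/streptomycin at 37°C, 5% CO2. Log-phase cells trypsinized, seeded at 5×10³/well, grown 24 h. Test formulations and blank nanoparticles added at 5, 10, 20, 40, 80 ug/mL for 24, 48, 72 or 96 h. MTT (5 mg/mL stock) added for 3–4 h, formazan dissolved in DMSO, A490 read. Inhibition rate calculated from blank-, control- and test-well OD. Dose–effect curves plotted; n=3.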

[4] = test system: MCF-7 tumor; experiment: In vivo antitumor assessment in MCF-7 tumor-bearing nude mice; parameters: species or system BALB/c nude mice
Method in brief: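 Female BALB/c nude mice, 4 weeks old, were inoculated in the left armpit with 0.1 mL MCF-7 suspension (3 × 10⁷ cells/mL). Dosing started at ~100 mm³ (n=10/group; saline control): 10 mg/kg intraperitoneally every 3 days for 20 days. Body weight and tumor volume (V = π/6·AB²) were measured every 3 days, and deaths tallied every 5 days. Tumors were weighed on day 20; IR = 1 − drug/control tumor weight. Procedures were blinded.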

[5] = Pharmacokinetics in SD rats; assay type: in vivo; settings: 10 mg/kg
Method in brief: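 SD rats (n=5/group) were injected with 10 mg/kg. Blood (0.3 mL) was collected at 0.08–120 h into heparin tubes and centrifuged. Plasma (100 μL) was extracted with methanol:ethyl acetate 10:90 and analysed by HPLC: C18 column, acetonitrile–phosphate water pH 4.0 65:35, 0.8 mL/min, 30 °C, 227 nm. Results are mean ± SEM.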

[6] = In vivo acute toxicity; parameters: species or system BALB/c mice; settings: single i.p. 40 mg/kg
Method in brief: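 Female BALB/c mice, 7 weeks, 20 ± 3 g, n=10/group, received a single intraperitoneal 40 mg/kg dose; saline control at equal volume. Status and deaths were recorded daily, and survival was followed over 10 days. Heart, liver and kidney from three randomly selected mice per group were H&E-stained for pathology.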

[7] = test system: breast cancer cell line MCF-7; experiment: In vitro cytotoxicity assay; assay type: cell-based; settings: Homo sapiens
Method in brief: as §1

With `CC(=O)O[C@H]1C(=O)[C@@]2(C)[C@H]([C@H](OC(=O)c3ccccc3)[C@]3(O)C[C@H](OC(=O)[C@H](O)[C@@H](NC(=O)c4ccccc4)c4ccccc4)C(C)=C1C3(C)C)[C@]1(OC(C)=O)CO[C@@H]1C[C@@H]2O` [PTX, Paclitaxel] the “release model that the in vitro release behavior accords with” value [1] was “first-order model”, the “cumulative release rate at 24 h” value ([1]; PBS with 0.2% Tween-80, 37 °C, 24 h) was “over 60%” and the “First-Order Equation k1” value ([1]; rate constant of release) was 0.0711. For the same compound, the “Higuchi's Equation kh” value ([1]; rate constant of release) was 7.2999, the “Zero Order Equation k0” value ([1]; rate constant of release) was 0.5097 and the “pathology of heart, liver and kidney tissues (H&E), cumulative toxicity” value ([2]; 10 mg/kg i.p. every three days for 60 days) was “Some damage to cells and muscle fibers”. The “mouse deaths within 60 days / throughout the experiment, cumulative toxicity” value ([2]; 10 mg/kg i.p. every three days for 60 days, n=10) was “all mice in this group died”, the “mouse deaths within seven days, cumulative toxicity” value ([2]; 10 mg/kg i.p. every three days, n=10) was “three mice died” and the IC50 ([3]; 24 h, read-out: IC50 24 h) was over 80 µg/mL. The IC50 ([3]; 48 h, read-out: IC50 48 h) was over 80 µg/mL, the IC50 ([3]; 72 h, read-out: IC50 72h) was 36.9 ± 3.18 µg/mL (≈ 43.2 µM) and the IC50 ([3]; 96 h, read-out: IC50 96h) was 17.3 ± 0.83 µg/mL (≈ 20.3 µM). The inhibition at 10 µg/mL ([3]; 96 h, read-out: inhibitory rate on cell growth higher than PTX-SLN@CUD) was 40.1%, the “deaths / survival of tumor-bearing nude mice during the test” value ([4]; 10 mg/kg i.p. every three days, 20 days) was “death of three nude mice” and the “tumor volume at 20 days / end of trial” value ([4]; 10 mg/kg i.p. every three days, day 20) was 1000 mm^3. The tumor inhibition rate ([4]; 10 mg/kg i.p. every three days, day 20, by tumor weight) was 32.93%, the “change of average body weight of nude mice” value ([4]; 10 mg/kg, 20 days versus beginning) was “significant decrease” and the “cancer cell necrosis (H&E staining of tumors)” value ([4]; 10 mg/kg, after 20 days) was 25%. For the same compound, the “time up to which plasma PTX concentration stayed detectable” value ([5]; SD rats, intravenous injection, sampling to 120 h) was 12 h, the AUC(0-t) ([5]; SD, rat, plasma, iv) was 2380 ± 276 ng·h/mL and the MRT last ([5]; SD, rat, plasma, iv) was 4.94 ± 0.653 h. For the same compound, the Tmax ([5]; SD, rat, plasma, iv) was 0.25 ± 0.02 h, the Vd ([5]; SD, rat, plasma, iv) was 54.5 ± 8.53 L/kg and the clearance ([5]; SD, rat, plasma, iv) was 57.2 mL/min/kg. For the same compound, the half-life ([5]; SD, rat, plasma, iv) was 11 ± 0.773 h, the “pathology of heart, liver and kidney tissues (H&E), acute toxicity” value [6] was “severe necrosis” and the “mouse deaths in acute toxicity trial” value ([6]; n=10) was 10 mice all died within 5 h. For the same compound, the IC50 ([7]; MCF7, 24 h, read-out: IC50 24 h) was over 80 µg/mL, the IC50 ([7]; MCF7, 48 h, read-out: IC50 48 h) was 64.3 ± 5.73 µg/mL (≈ 75.3 µM) and the IC50 ([7]; MCF7, 72 h, read-out: IC50 72h) was 26.2 ± 2.68 µg/mL (≈ 30.7 µM). For the same compound, the IC50 ([7]; MCF7, 96 h, read-out: IC50 96h) was 12.7 ± 0.97 µg/mL (≈ 14.8 µM).
